Data set [1] concerns constitutively activated NOTCH1. Kind of data set: NOTCH1-dependent dual-luciferase reporter-gene assay. The note with it: signal normalized to Renilla luciferase control. The data set is classed as cell-based. Background: In a reporter assay the amount or activity of a reporter protein is the signal.
Data set [2] is classed as cell-based.
Another data set has as its target RAMANK–CSL complex (Homo sapiens, UniProt P46531+Q06330). In words: Fluorescence polarization binding of FITC–SAHM peptides to RAMANK–CSL. A digest of the protocol:
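FITC-labelled stapled test peptides titrated against recombinant human RAMANK (NOTCH1 aa 1761–2127) pre-complexed with human CSL (aa 9–435). Both proteins were expressed and purified as previously reported. Buffer was 20 mM Tris pH 8.4, 150 mM NaCl, 1 mM EDTA and 1 mM DTT. Polarization was read at λex 485 nm and λem 525 nm. Data are mean ± s.d., n = 3.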
For orientation: Fluorescence polarisation rises when a labelled molecule tumbles more slowly, as on binding a larger partner.

Data set [3] has as its target pre-formed RAMANK–CSL complex (human, UniProt P46531 1761-2127; Q06330 23-449). In words: fluorescence polarisation.

Bridge positions count the residues as written; N and C are the ends. Square brackets hold non-standard residues; d marks the D form. Ends that are not written are not given here. Peptide text beside a SMILES is read from it. * marks the point of attachment. FITC = O=C1OC2(c3ccc(O)cc3Oc3cc(O)ccc32)c2ccc(NC(=S)*)cc21; S5 = C=CCCC[C@](C)(N)C(=O)O; βAla = NCCC(=O)O

Chain of pre-formed RAMANK–CSL complex (P46531 1761-2127, chain 1 of 2): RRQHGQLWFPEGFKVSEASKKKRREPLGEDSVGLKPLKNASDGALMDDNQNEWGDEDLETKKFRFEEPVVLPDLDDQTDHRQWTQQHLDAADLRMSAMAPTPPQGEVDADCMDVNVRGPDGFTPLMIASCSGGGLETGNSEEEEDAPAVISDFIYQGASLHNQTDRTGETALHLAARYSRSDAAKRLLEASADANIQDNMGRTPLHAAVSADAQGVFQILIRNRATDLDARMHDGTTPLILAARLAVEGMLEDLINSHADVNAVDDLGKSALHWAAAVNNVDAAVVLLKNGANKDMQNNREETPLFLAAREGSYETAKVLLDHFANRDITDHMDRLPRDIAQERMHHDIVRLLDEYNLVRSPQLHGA
Chain of pre-formed RAMANK–CSL complex (Q06330 23-449, chain 2 of 2): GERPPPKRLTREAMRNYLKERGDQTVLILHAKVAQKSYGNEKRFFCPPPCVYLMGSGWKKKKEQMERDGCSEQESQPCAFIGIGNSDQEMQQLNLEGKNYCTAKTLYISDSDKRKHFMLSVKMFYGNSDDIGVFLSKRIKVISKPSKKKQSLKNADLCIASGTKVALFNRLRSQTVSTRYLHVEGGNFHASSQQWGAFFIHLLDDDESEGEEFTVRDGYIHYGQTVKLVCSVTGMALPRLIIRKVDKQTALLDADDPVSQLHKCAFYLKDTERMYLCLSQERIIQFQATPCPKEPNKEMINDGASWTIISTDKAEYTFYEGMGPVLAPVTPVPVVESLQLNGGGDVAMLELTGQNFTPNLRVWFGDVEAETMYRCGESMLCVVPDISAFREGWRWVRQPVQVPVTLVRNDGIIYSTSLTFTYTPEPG

On to `C[C@H](NC(=O)Cc1cc(F)cc(F)c1)C(=O)N[C@H](C(=O)OC(C)(C)C)c1ccccc1` [DAPT], for which the “repression of luciferase activity” value in data set [1] is “near complete repression”.

A word on the Kd: it is the concentration at which binding is half-saturated. A lower Kd goes with higher affinity. Take `CC[C@H](C)[C@H](NC(=O)[C@H](CCCNC(=N)N)NC(=O)[C@H](CCCNC(=N)N)NC(=O)[C@H](CCCNC(=N)N)NC(=O)[C@H](CC(C)C)NC(=O)[C@H](CCCNC(=N)N)NC(=O)[C@H](CCC(=O)O)NC(=O)CCNC(=S)Nc1ccc2c(c1)C(=O)OC21c2ccc(O)cc2Oc2cc(O)ccc21)C(=O)N[C@@]1(C)CCCC=CCCC[C@@](C)(C(=O)N[C@@H](Cc2c[nH]cn2)C(=O)N[C@@H](Cc2c[nH]cn2)C(=O)N[C@@H](CO)C(=O)N[C@H](C(N)=O)[C@@H](C)O)NC(=O)[C@H](CCCNC(=N)N)NC(=O)[C@H](CS)NC(=O)[C@H](CC(C)C)NC1=O` [FITC–SAHM1] ({FITC-βAla}-ERLRRRI[S5]LCR[S5]HHST-NH2; staple 8-12; N-terminus assumed): the intracellular distribution result in data set [2] (FITC-labelled peptide) is “distributed throughout the cytoplasm and nucleus”. In addition, the “uptake at 4 °C relative to 37 °C” value in data set [2] (FITC-labelled peptide, 4 °C vs 37 °C) is reported as “diminished”. For the same molecule, the “cellular uptake (cell penetration)” value in data set [2] (FITC-labelled peptides, quantitative epifluorescence microscopy) is “robust and roughly equivalent cellular uptake”. This molecule showed a Kd at RAMANK–CSL complex of 0.12 ± 0.02 µM.

“FITC–MAML1(21–36): FITC-labelled unmodified MAML1(21–36) peptide ({FITC}-ERLRRRIELCRRHHST; UniProt Q92585 21-36, looked up, fragment)”: in the data set with RAMANK–CSL complex (fluorescence polarization, same buffer), the “binding affinity for RAMANK–CSL compared with FITC–SAHM1 (in words)” value was “markedly diminished affinity”.

B1: dnMAML1 (dominant-negative fragment of MAML1, amino acids 13–74) (domain or fragment, human, UniProt Q92585 13-74, looked up)
chain: LPRHSAVMERLRRRIELCRRHHSTCEARYEAVSPERLELERQHTFALHQRCIQAKAKRAGKH
The IC50 is the concentration at which inhibition is half-maximal. A high value points to weaker potency in that assay. On to B1, for which, in data set [3], the IC50 was determined as 3.9 µM.

Values taken from article PMC2951323 (Nature, 2009).
